Reference: the EternaBench riboswitch data

Tested on: MS2 coat protein
Assay: apparent Kd, MS2 coat protein; higher = weaker binding; RNA-MaP array
Procedure, shortened: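 The designed RNAs, transcribed from sequenced DNA templates on an Illumina sequencing chip, were incubated with fluorescently labeled MS2 coat protein at room temperature. Protein ranged from 1.5 nM to 3 μM, with 0.8–1.5 h incubation at the lowest and 10–20 min at the highest concentrations, in Tris-HCl pH 7.5 buffer with KCl, MgCl2, BSA, DTT, tRNA and Tween20, with or without input ligand. The median of per-cluster binding-curve fits gives the apparent Kd, and designs measured on fewer than 10 clusters were excluded.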

[1] = designed as: OFF switch for flavin mononucleotide, no ligand
[2] = ligand present: flavin mononucleotide, designed as: OFF switch for flavin mononucleotide
[3] = designed as: ON switch for flavin mononucleotide, no ligand
[4] = ligand present: flavin mononucleotide, designed as: ON switch for flavin mononucleotide
[5] = designed as: ON switch for theophylline, no ligand
[6] = ligand present: theophylline, designed as: ON switch for theophylline

| Sequence | apparent Kd [1] | apparent Kd [2] | other results |
| --- | --- | --- | --- |
| UGCCUAUACCAGAAGGGCGUACGGGAAAACAUGAGGAUCACCCAUGUGAGAUCAUCAUCGCUAGCGCAGGAUAUGGAAGUUCGG | 0.025 µM | 0.0294 µM | – |
| CCGACACAGAAGAAGGCUUUUGGUCUUAGCAGAAGAGGAUAUUCCUGUGUUCCGCGUACAUGAGGAUCACCCAUGUGUGAGCAC | 0.00659 µM | 0.00746 µM | – |
| UGACACAUGAGGAUCACCCAUGUUGGGUAAUGUUAACGUACAAGAAGGGCAGCCGGCCGGACGUUGCAGGAUAUUGUAGCGCGA | 0.0417 µM | 0.0311 µM | – |
| CUUCUGAAAGCAAUGGGAUCUGUUAUUGAUACCAGCAUCUGAUUUUGCCCUUGGCAGCAAGAAACAUGAGGAUCACCCAUGUGGC | – | – | apparent Kd (designed as: OFF switch for theophylline, no ligand): 0.0195 µM; apparent Kd (ligand present: theophylline, designed as: OFF switch for theophylline): 0.0612 µM |
| UGCGGCGAAGGAUAUUGACCAAAACACAUGAGGAUCACCCAUGUACUCAUAACAUGCUAACAAGAAGGUCGCGUAA | 0.0159 µM | 0.0138 µM | – |
| ACCAGUAAAUAGCAAUCACAUGAGGAUCACCCAUGUACUGACAAGGAUAUAGUCUAAGAAUAGUGCUAGAAGGUGUUUCCCUAA | – | – | apparent Kd [3]: 0.168 µM; apparent Kd [4]: 0.101 µM |
| CAGUAAGUAGGAUAUGUAUCAAGCUACAUGAGGAUCACCCAUGUGAACCCUAACAGCUGAACAGAAGGACUGUGUG | 0.156 µM | 0.198 µM | – |
| CCCUCGUUAUAGAAGGUCACAUUAAAUAAACAUGAAGGAUAUAUACCCAUUACACAUGAGGAUCACCCAUGUUAGGGCUGGCAU | 0.0142 µM | 0.0136 µM | – |
| GCCUGACCCAUAGGAUAUCGCGUAGCUGCCGGCUACGACACAUGAGGAUCACCCAUGUAUCAAAUCGAGAAGGAUGAUCUGCAA | – | – | apparent Kd [3]: 0.272 µM; apparent Kd [4]: 0.168 µM |
| GCUCUGUCAGGAUAUAGGACGGCAACAGGCAAACUAAGCAACUAGAAGGGACAUGAGGAUCACCCAUGUAGCGC | 0.00933 µM | 0.0092 µM | – |
| UAAAUGUUUUAGAAGGGAUAAUGCGGCAUUGAAUCAGGAUAUAAAGCUAUAAACACAUGAGGAUCACCCAUGUCCCAGGUUAAA | – | – | apparent Kd [3]: 0.477 µM; apparent Kd [4]: 0.143 µM |
| GCUAUAUCGUAGCUAACAUGAGGAUCACCCAUGUGAAGGAAGAGAAGGUGCAUCUAACAGACCCGCAAGGAUAUCUAGAUAAAG | – | – | apparent Kd [3]: 0.0188 µM; apparent Kd [4]: 0.0161 µM |
| UAUUGGAUAGGAUAUACAUGAGGAUCACCCAUGUUUUCAUUGGACGAGGACGCUCUUCGUAGAAGGAUCGGCUA | 0.0108 µM | 0.0102 µM | – |
| CAAGUCGGCAAGGAUAUGAAACGUAUUACAGAUUCAGAAGGUGCUACAUGAGGAUCACCCAUGUGGUCAAUACC | 0.00676 µM | 0.0131 µM | – |
| AUGGAACAUGAGGAUCACCCAUGUGAUGAUACCAGAUUAACGCUUAUCCCUUGGCAGCAUGUCCGCCCUCAACCUGUGGCGUAUU | – | – | apparent Kd [5]: 0.0222 µM; apparent Kd [6]: 0.0261 µM |
| UUGGCACGGACGGCCGCCACUCUUUCACAUGAGGAUCACCCAUGUUAUCUAGUCCUCAGCAGAAAGAGGACCGGGUCGGAGUUGG | – | – | apparent Kd (designed as: OFF switch for tryptophan, no ligand): 0.126 µM; apparent Kd (ligand present: tryptophan, designed as: OFF switch for tryptophan): 0.122 µM |
| AAUGGACGAGGAUAUACAUGAGGAUCACCCAUGUCACAGUGGGCUCACCGUUCGGGUAGUAGAAGGCGUUUCUA | 0.107 µM | 0.282 µM | – |
| GCUAUGAACGUAGGAUAUGAAGCCUGGCUUGGUUCAGAAGGACGUGAGUAAGUGAGGUCCUGACAUGAGGAUCACCCAUGUACA | 0.0239 µM | 0.0317 µM | – |
| CUCCUACAUGAGGAUCACCCAUGUGAGGAUAUCUCCCAGUGGGAAUAGUUUCCAUGGAAGAGAAGGCACAGUGA | 0.0244 µM | 0.0309 µM | – |
| AGCCUGGAAGCAGGAUAUGGGAUACAUGAGGAUCACCCAUGUAAGAUAAUAGGGCAACGAAGAAGCCAGAAGGGCUCGAGGUAA | – | – | apparent Kd [3]: 0.0162 µM; apparent Kd [4]: 0.0131 µM |
| UACCCAUUAGAGAAGGUUGACGCCCUAGUUGUCAAAGGAUAUCUCCUCGAGGCUACACAUGAGGAUCACCCAUGUUCACAGGUC | 0.00935 µM | 0.00892 µM | – |
| AGUGGGUAUGGGCAGGAUAUACGUCGGGCGACAUGAGGAUCACCCAUGUUGGGCGGUGAAGUUGAGUAGAAGGGCCUCCGCCCGAA | – | – | apparent Kd [3]: 0.0546 µM; apparent Kd [4]: 0.0121 µM |
| GUGGACAUGAGGAUCACCCAUGUAAGUCGGCGAGGACCGGUACGGCCGCCACUCGUGUUCUGUCUCAGCUCAAACGUAGCCGGAA | – | – | apparent Kd (designed as: ON switch for tryptophan, no ligand): 0.0363 µM; apparent Kd (ligand present: tryptophan, designed as: ON switch for tryptophan): 0.0179 µM |
| GGAAAAUAUAGGGAUACCAGAUAUGGCGUUGACAUGAGGAUCACCCAUGUCUUAGCAGUGAUCCCUUGGCAGCCCACACCAUCCG | – | – | apparent Kd [5]: 0.0716 µM; apparent Kd [6]: 0.034 µM |

| Sequence | apparent Kd [1] | apparent Kd [2] | other results |
| --- | --- | --- | --- |
| GCCCGUUAUUAGAAGGGUAUUCGGAUAUGCAUUCCUUACAUGAGGAUCACCCAUGUACCGCGAGUACAGGAUAUAAAACCGCCA | 0.0752 µM | 0.0697 µM | – |
| AAACAAGUAGGAUAUACAUGAGGAUCACCCAUGUAUUGUGAGGAUAGUACUGUACCAUGUAGAAGGACUCCGGA | 0.0107 µM | 0.00912 µM | – |
| UAAGGACUUAUAGGAUAUGCAAACAUGAGGAUCACCCAUGUGAACCACGAAAUGACGCAGAAUAAGCAGAAGGAUAGUACGUAC | – | – | apparent Kd [3]: 0.0327 µM; apparent Kd [4]: 0.0255 µM |
| GGCCUUUCGGUAAGGAUAUCCCUCCGCGCAGAUUGGGAGAAGGUACAUGAGGAUCACCCAUGUUUUAUGGCUGC | 0.0094 µM | 0.0108 µM | – |
| CUGCGCUCGAAGAAGGGCUGCCACAUGAGGAUCACCCAUGUCACUGACACCGAAGUUAGAAAGUAGCAGGAUAUUCAGGGUCCU | – | – | apparent Kd [3]: 0.0492 µM; apparent Kd [4]: 0.0324 µM |
| UAGAAACUCGUAAGGAUAUCCGAAGAGAAAAUGAGGGAGAAGGUACAUGAGGAUCACCCAUGUAUGAAAUGGAC | 0.00764 µM | 0.00798 µM | – |
| AUGUAGAAUCUAGGAUAUGCGAGAAACUGCGAAGCAGAAGGAGACUUGUACAUGAGGAUCACCCAUGUCCCGGGCGUCCCAACU | 0.0177 µM | 0.0242 µM | – |
| UAGAAAUCCUUGCAGGAUAUGUUGGAGUCUACAUGAGGAUCACCCAUGUUUAGUAGCAGGCGACGACAGAAGGGCAAUCUCAUGAU | – | – | apparent Kd [3]: 0.0236 µM; apparent Kd [4]: 0.00918 µM |
| AAUAAGAAAGGAUAUACAGAGGAUAAACUAAUAAAUAAAGGACAUGAGGAUCACCCAUGUAGAAGGUUCAAAAU | 0.0119 µM | 0.0117 µM | – |
| CGCCGUGAUUAGAAGGGUGGUGGGAAUCUUAUCACAGGAUAUAAAUAGGGCCGCUACAUGAGGAUCACCCAUGUCCUCCGGUCA | 0.2 µM | 0.165 µM | – |
| UAAUUAACGUAGAAGGAAUCCCAUCCGUUGCAAUUAGGAUAUACGUUCCCUCGAACAUGAGGAUCACCCAUGUGGCAACCAUAU | 0.0146 µM | 0.0138 µM | – |
| CGCAAGAUCUUAGGAUAUCUGUGAGCCAAGACUAGAGAAGGAAGGAGGCUGUGCAACAUGAGGAUCACCCAUGUAUCCCGUGCA | 0.0397 µM | 0.0354 µM | – |
| UCUGGUUGAGGAUAUACAUGAGGAUCACCCAUGUCACCUAGCAAAGUAGAGAGUAAGUGUAGAAGGCAACCUUU | 0.0156 µM | 0.0189 µM | – |
| GCAUUAGGGUAAGGAUAUUGAAUUAAACAUGGCAAAGUAAUUUUUGACAUGAGGAUCACCCAUGUCAAGAAGGUACUCAUUCAU | 0.00608 µM | 0.00574 µM | – |
| AUGGAACAUGAGGAUCACCCAUGUUAGGAUAUCGGCGAAGGGAGUUUUAUACUCACUGCGAGAAGGAACGUGAC | 0.0252 µM | 0.0187 µM | – |
| GUAGGUUGCCAAGGAUAUGCGGGUACUCUUCCGAAACAUGAGGAUCACCCAUGUACUCUCCUGUAGCAGAAGGUGGCUUGGUGA | 0.493 µM | 0.269 µM | – |
| CGAACAUGAGGAUCACCCAUGUGUUUCCUUGGUAGACGACAUAGAAGGGCCGUAAAUUACAGCGGGCAGGAUAUAUGACUUAAG | 0.164 µM | 0.137 µM | – |
| AUCGCAGAUGUAAGGAUAUUAGUGUAGCAACGGUCAAAGAAGGAACAUGAGGAUCACCCAUGUGGUAGAUAAAU | 0.019 µM | 0.0152 µM | – |
| GCCAGCAGUACAUGAGGAUCACCCAUGUCCCUUGUACUUUUAUAGGAUAUACGAGUGGCUACCAUGUAGAAGGAUAGAAUUGUC | 0.932 µM | 0.606 µM | – |
| UUUGUAUAGCAGAAGGCGUUAUUAGGAUGGCUACGAGGAUAUGCGGUACUCUAUUAGUACAUGAGGAUCACCCAUGUGUGGGCC | – | – | apparent Kd [3]: 0.214 µM; apparent Kd [4]: 0.145 µM |
| UAGUAAACCGCAGGAUAUCCAACUUGGGCACCAGGAGAAGGGCGAUUAACAUGAGGAUCACCCAUGUAUUCGGAGAGCUUACCU | – | – | apparent Kd [3]: 0.0104 µM; apparent Kd [4]: 0.00918 µM |
| GGGCCACCUCUAACAUGAGGAUCACCCAUGUUCGUCGGUUCCGAGGAUAUGUCUAGACGUAACGGACAGAAGGCGGUCCGGCUG | 0.0262 µM | 0.081 µM | – |
| GAUCGUUGGGAGGAUAUCCGCAAGUCCAGGGAGGGAGAAGGCCCAACAUGAGGAUCACCCAUGUAGAAGCGCAU | 0.051 µM | 0.0776 µM | – |
